Measurements from paper PMC12329029 (Scientific Reports, 2025).

Experiments:
MCF-7 = conditions: read-out: activity against MCF-7 breast cancer cells in vitro; cited from earlier work
[1] = system: proapoptotic Bax in MDA-MB-231 cells; test: Bax concentration in cell lysates; format: cell-based, human; conditions: 20 µM, 24 h
In short: (§1)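 MDA-MB-231 cells were grown in DMEM with 10% FBS and 1% penicillin/streptomycin at 37 °C, 5% CO2. They were reseeded in phenol-red-free DMEM with 10% CPSR1, used near 80% confluence and exposed to 20 µM for 24 h; untreated cells were the control. Cells were trypsinised, washed thrice in cold PBS, spun at 1000× g for 5 min at 4 °C, and 1.5 × 10^6 cells were lysed. Supernatants were frozen at −70 °C. Target protein was measured by antibody-precoated high-sensitivity kit. Three independent experiments in duplicate; one-way ANOVA with Tukey test.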

[2] = system: p53 tumour suppressor in MDA-MB-231 cells; test: p53 concentration in cell lysates; format: cell-based, human; conditions: 20 µM, 24 h
In short: as §1

[3] = system: Akt protein in MDA-MB-231 cells; test: Akt concentration in cell lysates; format: cell-based, human; conditions: 20 µM, 24 h, control 8.22 U/mL
In short: as §1

SMILES | IC50 (MCF-7) | concentration of Bax [1] | change of p53 level vs control [2] | concentration of Akt [3]
CC(=O)OC1CCC2(C)C(CCC3(C)C2CC=C2C4CC(C)(C)CCC4(C(=O)n4ccc(=O)[nH]c4=O)CCC23C)C1(C)C (stereo not drawn) [1-[(3β)-3-(acetyloxy)-28-oxoolean-12-en-28-yl]-2,4(1 H,3 H)-pyrimidinedione] | < 100 nM | – | – | –
C[C@H]1[C@H](C)CC[C@]2(C(=O)O)CC[C@]3(C)C(=CC[C@@H]4[C@@]5(C)CC[C@H](O)C(C)(C)[C@@H]5CC[C@]43C)[C@H]12 [Ursolic acid 1, Ursolic acid] | – | 760 pg/mL | increased the p53 concentration, but the values were statistically insignificant | 4.49 U/mL
